Test results as given in ChEMBL document CHEMBL4699436, “Scaffold diversity for enhanced activity of glycosylated inhibitors of fungal adhesion” (RSC Med Chem, 2020).

Legend:
Candida albicans [1] = test: Anti-adherence activity against Candida albicans serotype B assessed as displacement of adhered yeast cells on BECs at 13.8 mM incubated for 90 mins after preincubation of yeast cells with BECs by crystal violet staning based microscopic method relative to PBS control; type: functional, organism-based
Outline: (§1)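 C. albicans MEN (serotype B, corneal clinical isolate) was grown overnight to stationary phase in YEPD at 30 °C and 200 rpm, washed, and resuspended in PBS at 1 × 10^8 cells per mL. Buccal epithelial cells were scraped from healthy volunteers, washed, and held at 5 × 10^5 per mL. Yeast and BECs (50:1) were co-incubated first. The BECs with adherent yeast were collected on a 30 μm polycarbonate membrane, then re-incubated with compound for 90 min. Yeast on 200 BECs were counted after crystal violet staining. Control 1 was PBS. Control 2 was the PBS-treated count after the second filtration, to account for physical detachment. Three independent occasions; mean ± SEM.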

Candida albicans [2] = test: Anti-adherence activity against Candida albicans serotype B assessed as displacement of adhered yeast cells on BECs at 13.8 mM incubated for 90 mins after preincubation of yeast cells with BECs by crystal violet staning based microscopic method relative to PBS control after second filtration; type: functional, organism-based; outline: as §1
Candida albicans [3] = test: Anti-adherence activity against Candida albicans serotype B assessed as fungal adhesion to human BECs at 13.8 mM co- incubated for 90 mins with yeast cells and BECs by crystal violet staning based microscopic method relative to control; type: functional; details: 1.5 h
Outline: (§2)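 Yeast (C. albicans MEN, stationary phase, washed, 1 × 10^8 per mL in PBS) were co-incubated with volunteer BECs at 50:1, with compound present, in 2 mL at 30 °C and 200 rpm for 90 min. Unattached yeast were removed on a 30 μm membrane with two PBS washes. Cells were heat-fixed and stained with crystal violet, and adherent yeast on 200 BECs were counted microscopically. PBS control. Three independent occasions; mean ± SEM.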

[4] = Toxicity against Candid albicans serotype B assessed as reduction in fungal growth at 0.0133 to 3.4 mM; details: candida albicans, 3400 µM; dose 0.0133-3.4 mM
Candida albicans [5] = test: (§3) Anti-adherence activity against Candida albicans serotype B assessed as reduction in fungal adhesion to human BECs at 13.8 mM preincubated with yeast cells for 90 mins followed by twice washout with PBS followed by BECs addition by crystal violet staning based microscopic method relative to control; type: functional; details: 1.5 h
Outline: (§4)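 Pre-treatment (exclusion) format. Stationary-phase C. albicans MEN in PBS were incubated with compound for 90 min, washed twice with PBS, and resuspended in 1 mL PBS. They were then mixed 50:1 with volunteer BECs for 90 min at 30 °C and 200 rpm. After 30 μm membrane filtration and crystal violet staining, yeast attached to 200 BECs were counted. PBS control. Three independent occasions; mean ± SEM.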

Candida albicans [6] = test: Anti-adherence activity against Candida albicans serotype B assessed as reduction in yeast adhesion to human BECs at 13.8 mM preincubated for 90 mins with BECs followed by twice washout with PBS followed by yeast cells addition by crystal violet staning based microscopic method relative to control; type: functional; details: 1.5 h
Outline: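 Reverse exclusion format. Buccal epithelial cells were pre-treated with compound at 13.8 mM before exposure to the yeast (C. albicans MEN, stationary phase, in PBS). Adherence was measured by membrane filtration, crystal violet staining, and microscopic counting of yeast on 200 BECs. Three independent occasions; mean ± SEM.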

Candida albicans [7] = test: Anti-adherence activity against Candida albicans serotype B assessed as displacement of adhered yeast cells on BECs at 138 uM incubated for 90 mins after preincubation of yeast cells with BECs by crystal violet staning based microscopic method relative to PBS control after second filtration; type: functional, organism-based; outline: as §1
Candida albicans [8] = test: Anti-adherence activity against Candida albicans serotype B assessed as displacement of adhered yeast cells on human BECs at 138 uM incubated for 90 mins after preincubation of yeast cells with BECs by crystal violet staning based microscopic method relative to PBS control; type: functional, organism-based; outline: as §1
Candida albicans [9] = test: Anti-adherence activity against Candida albicans serotype B assessed as fungal adhesion to human BECs at 1.38 mM co-incubated for 90 mins with yeast cells and BECs by crystal violet staning based microscopic method relative to control; type: functional; details: 1.5 h; outline: as §2
Candida albicans [10] = test: Anti-adherence activity against Candida albicans serotype B assessed as fungal adhesion to human BECs at 138 uM co-incubated for 90 mins with yeast cells and BECs by crystal violet staning based microscopic method relative to control; type: functional; details: 1.5 h; outline: as §2
Candida albicans [11] = test: as §3, with “0.138 to 1.38” for “13.8”; type: functional; details: dose mM 0.138-1.38, 1.5 h; outline: as §4

| Compound | inhibition (Candida albicans [1]) [%] | inhibition (Candida albicans [2]) [%] | Fungal adhesion relative to control (Candida albicans [3]) [%] | Activity [4] | inhibition at 13800 µM (Candida albicans [5]) [%] | inhibition at 13800 µM (Candida albicans [6]) [%] | inhibition (Candida albicans [7]) [%] | inhibition (Candida albicans [8]) [%] | Activity (Candida albicans [9]) [%] | Activity (Candida albicans [10]) [%] | inhibition (INH) (Candida albicans [11]) |
| --- | --- | --- | --- | --- | --- | --- | --- | --- | --- | --- | --- |
| O=c1c(NCc2cn(CCO[C@@H]3O[C@H](CO)[C@H](O)[C@H](O)[C@H]3O)nn2)c(NCc2cn(CCO[C@@H]3O[C@H](CO)[C@H](O)[C@H](O)[C@H]3O)nn2)c1=O | 35 | 21 | 69 | Non-Toxic | 33 | 19 | – | – | – | – | – |
| O=C1[C@@H]2[C@H](C(=O)N1Cc1cn([C@@H]3O[C@H](CO)[C@H](O)[C@H](O)[C@H]3O)nn1)[C@@H]1C=C[C@H]2C1 | 23 | 7 | 83 | – | 43 | – | – | – | – | – | – |
| O=C(NCc1cn([C@@H]2O[C@H](CO)[C@H](O)[C@H](O)[C@H]2O)nn1)[C@@H]1[C@H](C(=O)NCc2cn([C@@H]3O[C@H](CO)[C@H](O)[C@H](O)[C@H]3O)nn2)[C@@H]2C=C[C@H]1C2 | 45 | 34 | 61 | Non-Toxic | 65 | – | – | – | – | – | – |
| O=c1c(NCc2cn([C@@H]3O[C@H](CO)[C@H](O)[C@H](O)[C@H]3O)nn2)c(NCc2cn([C@@H]3O[C@H](CO)[C@H](O)[C@H](O)[C@H]3O)nn2)c1=O | – | – | 83 | Non-Toxic | 27 | 12 | – | – | – | – | – |
| CCC(=O)Nc1cc(C(=O)NCc2cn([C@@H]3O[C@H](CO)[C@H](O)[C@H](O)[C@H]3O)nn2)cc(C(=O)NCc2cn([C@@H]3O[C@H](CO)[C@H](O)[C@H](O)[C@H]3O)nn2)c1 | 42 | 31 | 59 | Non-Toxic | 42 | 22 | 36 | 56 | 74 | 65 | – |
| O=C(NCc1cn([C@@H]2O[C@H](CO)[C@H](O)[C@H](O)[C@H]2O)nn1)c1ccc(C(=O)NCc2cn([C@@H]3O[C@H](CO)[C@H](O)[C@H](O)[C@H]3O)nn2)cc1 | – | – | 38 | Non-Toxic | 33.5 | – | 48 | 63 | 74 | 56 | <=61% |
| O=C(NCc1cn([C@@H]2O[C@H](CO)[C@H](O)[C@H](O)[C@H]2O)nn1)[C@H]1[C@H](C(=O)NCc2cn([C@@H]3O[C@H](CO)[C@H](O)[C@H](O)[C@H]3O)nn2)[C@H]2C=C[C@@H]1C2 | 23 | 7 | 62 | – | 46 | – | – | – | – | – | – |
| O=c1c(NCc2cn([C@@H]3O[C@H](CO)[C@H](O[C@@H]4O[C@H](CO)[C@H](O)[C@H](O)[C@H]4O)[C@H](O)[C@H]3O)nn2)c(NCc2cn([C@@H]3O[C@H](CO)[C@H](O[C@@H]4O[C@H](CO)[C@H](O)[C@H](O)[C@H]4O)[C@H](O)[C@H]3O)nn2)c1=O | 39 | 25 | 64 | – | 34 | 15 | – | – | – | – | – |
